Laboratory results reported in ChEMBL document CHEMBL5724801, “EUbOPEN Chemogenomics Library - Multiplex” (2024).
Several values for one entry are separate records, joined by “and”; a condition that tells them apart may be missing. Identical values can stand only once.

System: U2OS
Experiment: Multiplex assay against U2OS
Format: toxicity, cell-based
Settings: human
Summary of the method: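 Live cells were stained at seeding with Hoechst33342, BioTracker Green Microtubule Cytoskeleton Dye, MitoTracker Red and Annexin V Alexa Fluor 680. Following compound addition, they were imaged on a CQ1 microscope at 37°C and 5% CO2 and gated by CellPathfinder machine learning into Hoechst high-intensity objects or normal cells, with normal cells split into healthy, pyknosed or fragmented nuclei and pyknosed cells into mitotic or apoptotic. Tubulin, mitochondrial-mass and membrane-permeability phenotypes are per cents of healthy-nucleus cells.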

[1] = 12 h, 1 µM, compound concentration 1 uM
[2] = 12 h, 10 µM, compound concentration 10 uM
[3] = 24 h, 1 µM, compound concentration 1 uM
[4] = 24 h, 10 µM, compound concentration 10 uM
[5] = 48 h, 1 µM, compound concentration 1 uM
[6] = 48 h, 10 µM, compound concentration 10 uM

C=CCN1C[C@H](C(=O)N(CCCN(C)C)C(=O)NCC)C[C@@H]2c3cccc4[nH]cc(c34)C[C@H]21 [CABERGOLINE]
Population Apoptotic (%) [1]: 86% and 57%
Population Fragmented Nuclei (%) [1]: 13% and 9%
Population Healthy Nuclei (%) [1]: 72% and 84%
Population Hoechst High Intensity Objects (%) [1]: 2% and 3%
Population Membrane Permeable-Phenotype (%) [1]: 3% and 8%
Population Mitochondria Different-Phenotype (%) [1]: 1% and 4%
Population Normal (%) [1]: 97% and 96%
Population Pyknosed Nuclei (%) [1]: 13% and 5%
Population Tubulin-Different-Phenotype (%) [1]: 1% and 5%
Total Cell Count [1]: 228 and 129
Population Apoptotic (%) [2]: 69% and 64%
Population Fragmented Nuclei (%) [2]: 35% and 17%
Population Healthy Nuclei (%) [2]: 52% and 70%
Population Hoechst High Intensity Objects (%) [2]: 3% and 2%
Population Membrane Permeable-Phenotype (%) [2]: 15% and 13%
Population Mitochondria Different-Phenotype (%) [2]: 9% and 21%
Population Mitotic Cells (%) [2]: 30% and 35%
Population Normal (%) [2]: 96% and 97%
Population Pyknosed Nuclei (%) [2]: 11% and 12%
Population Tubulin-Different-Phenotype (%) [2]: 11% and 9%
Total Cell Count [2]: 228 and 143
Population Apoptotic (%) [3]: 82% and 64%
Population Fragmented Nuclei (%) [3]: 15% and 7%
Population Healthy Nuclei (%) [3]: 74% and 83%
Population Hoechst High Intensity Objects (%) [3]: 3% and 1%
Population Membrane Permeable-Phenotype (%) [3]: 1% and 9%
Population Mitochondria Different-Phenotype (%) [3]: 1% and 4%
Population Mitotic Cells (%) [3]: 17% and 35%
Population Normal (%) [3]: 96% and 98%
Population Pyknosed Nuclei (%) [3]: 10% and 8%
Population Tubulin-Different-Phenotype (%) [3]: 0% and 6%
Total Cell Count [3]: 295 and 162
Population Apoptotic (%) [4]: 65% and 88%
Population Fragmented Nuclei (%) [4]: 33% and 14%
Population Healthy Nuclei (%) [4]: 54% and 75%
Population Hoechst High Intensity Objects (%) [4]: 3% and 2%
Population Membrane Permeable-Phenotype (%) [4]: 10% and 13%
Population Mitochondria Different-Phenotype (%) [4]: 5% and 12%
Population Normal (%) [4]: 96% and 97%
Population Pyknosed Nuclei (%) [4]: 11% and 10%
Population Tubulin-Different-Phenotype (%) [4]: 4% and 10%
Total Cell Count [4]: 228 and 165
Population Apoptotic (%) [5]: 88% and 93%
Population Fragmented Nuclei (%) [5]: 13%
Population Healthy Nuclei (%) [5]: 77% and 73%
Population Hoechst High Intensity Objects (%) [5]: 2% and 3%
Population Membrane Permeable-Phenotype (%) [5]: 5% and 4%
Population Mitochondria Different-Phenotype (%) [5]: 1% and 4%
Population Mitotic Cells (%) [5]: 11% and 6%
Population Normal (%) [5]: 97% and 96%
Population Pyknosed Nuclei (%) [5]: 8% and 13%
Population Tubulin-Different-Phenotype (%) [5]: 3%
Total Cell Count [5]: 405 and 221
Population Apoptotic (%) [6]: 86% and 87%
Population Fragmented Nuclei (%) [6]: 30% and 13%
Population Healthy Nuclei (%) [6]: 57% and 66%
Population Hoechst High Intensity Objects (%) [6]: 3% and 4%
Population Membrane Permeable-Phenotype (%) [6]: 7% and 9%
Population Mitochondria Different-Phenotype (%) [6]: 1% and 9%
Population Mitotic Cells (%) [6]: 13% and 12%
Population Normal (%) [6]: 96% and 95%
Population Pyknosed Nuclei (%) [6]: 12% and 20%
Population Tubulin-Different-Phenotype (%) [6]: 3% and 5%
Total Cell Count [6]: 303 and 206

CCCCC[C@H](O)/C=C/[C@H]1[C@H](O)CC(=O)[C@@H]1CCCCCCC(=O)O [ALPROSTADIL]
Population Apoptotic (%) [1]: 100% and 77%
Population Fragmented Nuclei (%) [1]: 31% and 11%
Population Healthy Nuclei (%) [1]: 62% and 81%
Population Hoechst High Intensity Objects (%) [1]: 1% and 0%
Population Membrane Permeable-Phenotype (%) [1]: 4% and 9%
Population Mitochondria Different-Phenotype (%) [1]: 2% and 5%
Population Mitotic Cells (%) [1]: 0% and 22%
Population Normal (%) [1]: 98% and 100%
Population Pyknosed Nuclei (%) [1]: 6%
Population Tubulin-Different-Phenotype (%) [1]: 2% and 6%
Total Cell Count [1]: 219 and 132
Population Apoptotic (%) [2]: 71% and 77%
Population Fragmented Nuclei (%) [2]: 23% and 15%
Population Healthy Nuclei (%) [2]: 69% and 75%
Population Hoechst High Intensity Objects (%) [2]: 1% and 2%
Population Membrane Permeable-Phenotype (%) [2]: 1% and 5%
Population Mitochondria Different-Phenotype (%) [2]: 0% and 3%
Population Mitotic Cells (%) [2]: 28% and 22%
Population Normal (%) [2]: 98% and 97%
Population Pyknosed Nuclei (%) [2]: 6% and 8%
Population Tubulin-Different-Phenotype (%) [2]: 0% and 5%
Total Cell Count [2]: 222 and 104
Population Apoptotic (%) [3]: 91% and 87%
Population Fragmented Nuclei (%) [3]: 25% and 14%
Population Healthy Nuclei (%) [3]: 65% and 75%
Population Hoechst High Intensity Objects (%) [3]: 1% and 0%
Population Membrane Permeable-Phenotype (%) [3]: 5% and 8%
Population Mitochondria Different-Phenotype (%) [3]: 2% and 4%
Population Mitotic Cells (%) [3]: 8% and 12%
Population Normal (%) [3]: 98% and 99%
Population Pyknosed Nuclei (%) [3]: 9%
Population Tubulin-Different-Phenotype (%) [3]: 3%
Total Cell Count [3]: 263 and 166
Population Apoptotic (%) [4]: 94% and 100%
Population Fragmented Nuclei (%) [4]: 19% and 12%
Population Healthy Nuclei (%) [4]: 74% and 76%
Population Hoechst High Intensity Objects (%) [4]: 1% and 0%
Population Membrane Permeable-Phenotype (%) [4]: 5% and 4%
Population Mitochondria Different-Phenotype (%) [4]: 0% and 2%
Population Mitotic Cells (%) [4]: 5% and 0%
Population Normal (%) [4]: 98% and 99%
Population Pyknosed Nuclei (%) [4]: 6% and 10%
Population Tubulin-Different-Phenotype (%) [4]: 3% and 1%
Total Cell Count [4]: 271 and 131
Population Apoptotic (%) [5]: 87% and 95%
Population Fragmented Nuclei (%) [5]: 22% and 18%
Population Healthy Nuclei (%) [5]: 68% and 71%
Population Hoechst High Intensity Objects (%) [5]: 2% and 3%
Population Membrane Permeable-Phenotype (%) [5]: 4% and 6%
Population Mitochondria Different-Phenotype (%) [5]: 2% and 5%
Population Mitotic Cells (%) [5]: 12% and 4%
Population Normal (%) [5]: 97% and 96%
Population Pyknosed Nuclei (%) [5]: 9%
Population Tubulin-Different-Phenotype (%) [5]: 2% and 6%
Total Cell Count [5]: 367 and 236
Population Apoptotic (%) [6]: 88% and 100%
Population Fragmented Nuclei (%) [6]: 13% and 11%
Population Healthy Nuclei (%) [6]: 76% and 77%
Population Hoechst High Intensity Objects (%) [6]: 0% and 2%
Population Membrane Permeable-Phenotype (%) [6]: 4% and 6%
Population Mitochondria Different-Phenotype (%) [6]: 0% and 1%
Population Mitotic Cells (%) [6]: 11% and 0%
Population Normal (%) [6]: 99% and 97%
Population Pyknosed Nuclei (%) [6]: 10%
Population Tubulin-Different-Phenotype (%) [6]: 3% and 4%
Total Cell Count [6]: 362 and 165
